# Bioassay records: PubChem BioAssay, several laboratories
# MC4R antag cAMP = antagonists of human melanocortin 4 receptor (MC4R) | P32245 | MC4R-expressing cells, MTII-stimulated cAMP, LANCE TR-FRET | inhibition, % at 6.5 µM | actives 0.48% (n = 360,000) | AID 540295;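 active means inhibition above its plate's cutoff, the mean of tested wells on that plate plus 3 SD, cut at about 29% in these data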
# Target sequence (P32245 whole entry, looked up): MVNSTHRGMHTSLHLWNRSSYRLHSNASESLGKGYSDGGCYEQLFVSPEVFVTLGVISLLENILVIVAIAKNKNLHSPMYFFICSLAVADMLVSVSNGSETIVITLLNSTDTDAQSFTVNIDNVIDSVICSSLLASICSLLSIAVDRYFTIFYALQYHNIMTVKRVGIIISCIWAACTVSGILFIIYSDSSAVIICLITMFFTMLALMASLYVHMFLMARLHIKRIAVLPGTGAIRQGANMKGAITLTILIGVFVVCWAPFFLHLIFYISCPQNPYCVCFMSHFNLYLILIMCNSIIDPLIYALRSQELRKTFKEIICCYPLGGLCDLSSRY
#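 System – human MC4R-expressing U2OS cells · Also added – Melanotan II · Dosing – one concentration, 6.5 µM nominal · Timing – 30-min compound, 1-h challenge, 1-h detection, room temperature · Measured by – Eu-cAMP/anti-cAMP TR-FRET, emission 671 nm · Replicates – singlicate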
# MC4R barr agon = activates human MC4R beta-arrestin recruitment; AID 540308; activation, % at 8.9 µM; P32245; actives 0.98% (n = 360,000); U2OS MC4R beta-arrestin complementation, luminescence; percent of melanotan II response, DMSO zero;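 active means activation above a per-plate cutoff, the mean activation of sample wells on that plate plus 3 SD, cut at about 8% in these data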
# ANO1 activ = activates or potentiates the mouse TMEM16A chloride channel; HEK293 TMEM16A/YFP-H148Q/I152L, iodide quench fluorescence; hits give low values; B-score at 10 µM; actives 0.3% (n = 340,000); AID 623877;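 active means fluorescence-ratio B-score plate-corrected deviation score at least 3 library SD below zero, with starting fluorescence score within 5 deviations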;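 further: channel opened by trigger with iodide after compound preincubation; score built on the fluorescence ratio of max minus min over baseline; more negative score means more quench and so TMEM16A activation or potentiation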
# Beta cell apopt = blocks beta cell apoptosis; protection from apoptosis, % (concentration not given with the values); INS-1E cytokine-induced death, ATP luminescence, 48 h; percent of positive-control rescue, neutral wells zero; actives 0.8% (n = 300,000);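 active means Every replicate reaches about 75%, or at least half do and their mean reaches it too, limit read from the data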;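 further: higher means more ATP so stronger rescue from cytokine killing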
# CSC inhib = cancer stem cell inhibition | inhibition, % at 7.5 µM | cancer stem cell-like cells viability, luminescence | actives 1.1% (n = 300,000); in the data active means inhibition above about 75%; tested in HMLE shEcad cells
# TMEM16A inh = blocks the mouse calcium-activated chloride channel TMEM16A; Q8BHY3; HEK293 TMEM16A/YFP iodide influx fluorescence, ionomycin; normalized B-score (activity score, 25-100; higher = stronger inhibition) at 10 µM; actives 1.2% (n = 310,000); AID 588511;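 active means ratio plate-corrected score three or more library SD toward inhibition, starting fluorescence score within five deviations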;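 further: score derived from kinetic fluorescence span divided by baseline fluorescence per well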
# TMEM16A reconf = TMEM16A (mouse) chloride channel inhibition, re-confirmation; actives 39% (n = 2,300); AID 652189; shares compounds with TMEM16A inh; inhibition, % at 10 µM; HEK293 TMEM16A/YFP-H148Q, iodide quench fluorescence; ionomycin added to raise cell calcium;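 active means mean duplicate percent inhibition, scaled so buffer wells are 0 and the reference blocker 100, over three buffer SD above buffer mean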
# TMEM16A Ca cntr = calcium mobilization counter-screen hit for TMEM16A inhibitor series; shares compounds with TMEM16A inh; TMEM16A/YFP HEK293, Fluo4 calcium mobilization; calcium response (% of ionomycin), % at 10 µM; actives 2% (n = 2,300);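 active means duplicate-averaged calcium signal over 20% of the ionomycin maximum, relative to buffer baseline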;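 further: each well's signal is peak minus trough fluorescence divided by its pre-addition baseline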
# YFP-HEK293 quench = parental YFP-HEK293 iodide quench counter-screen activity; shares compounds with TMEM16A inh; ionomycin; YFP ratio F(max-min)/F0 at 10 µM; 2,300 tested, under 10 active; AID 652233;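 active means yellow fluorescent protein signal ratio exceeding the buffer control mean by over 5 SD of those controls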;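 further: ratio is mean of duplicate wells from kinetic YFP trace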
# ClC-1 inh = selectivity of TMEM16A inhibitors: inhibition of rat ClC-1 chloride channel; shares compounds with TMEM16A inh; CHO ClC-1-YFP, iodide influx fluorescence quench; iodide control reads 0, buffer control 100; 2,300 tested, under 10 active; ratio percent, % at 10 µM; AID 652236;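 active means duplicate-mean ratio percent above the mean of iodide-only control wells, which defines zero, plus 5 of their SD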;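 further: higher percent means stronger block of ClC-1 iodide influx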
# A number is an active result; 0 = inactive; - = no result shown. In the library only some 3.8% were active in any assay of this set; here they are far more common.
SMILES,MC4R antag cAMP,MC4R barr agon,ANO1 activ,Beta cell apopt,CSC inhib,TMEM16A inh,TMEM16A reconf,TMEM16A Ca cntr,YFP-HEK293 quench,ClC-1 inh
Cc1cccc(OCCCSc2nc3ccccc3[nH]2)c1,0,0,0,0,0,100,17%,0,0,0
CN(C)S(=O)(=O)N1CCC(Oc2cccc(C(=O)NCCC3=CCCCC3)c2)CC1,0,0,0,0,0,100,22%,0,0,0
Cc1ccc(-c2onc(C)c2C)cc1S(=O)(=O)N1CCOc2ccccc21,0,0,0,0,0,100,0,0,0,0
CCOc1cc(-c2ccc(N)c(OCC)c2)ccc1N,0,0,0,0,0,0,0,0,0,0
O=S(=O)(c1cccc(F)c1)N1CCCN(c2ccc(C(F)(F)F)cn2)CC1,0,0,0,0,0,0,-,-,-,-
CC(C)c1noc2ncc(C(=O)c3cc(Cl)cc(Cl)c3O)cc12,0,0,0,0,0,25,32%,0,0,0
CC1CN(S(=O)(=O)c2ccc(C(=O)Nc3nnc(-c4ccc5c(c4)CCCC5)o3)cc2)CC(C)O1 (centres undefined),0,0,0,0,0,100,32%,0,0,0
CCC(/C=C1\Sc2ccc(OC)cc2N1CCO)=C\c1sc2ccc(OC)cc2[n+]1CCO,0,0,0,0,0,0,-,-,-,-
Nc1nc(Cl)nc(N(c2ccccc2)c2ccccc2)n1,0,0,0,0,0,0,-,-,-,-
NC(COCc1ccccc1)c1csc(Nc2ccc(C(F)(F)F)cn2)n1 (centres undefined),0,0,-,-,-,-,-,-,-,-
CSc1ncc(Cl)c(C(=O)C(C#N)c2nc3c(C)cc(C)cc3c(=O)[nH]2)n1 (centres undefined),0,0,0,0,0,100,59%,0,0,0
C[C@@H](C(=O)Nc1ccc2ccccc2c1)[C@H]1C[C@]1(C)[C@H](NC(=O)c1cnccn1)c1ccccc1,0,0,0,0,0,0,0,0,0,0
O=C(Nc1ccc(F)cc1)c1ccccc1NS(=O)(=O)N1CCCC1,0,0,0,0,0,25,28%,0,0,0
OC(c1ccc2ccccc2c1)c1ncc(-c2ccc(C(F)(F)F)cc2)[nH]1 (centres undefined),0,0,-,-,-,-,-,-,-,-
CC(OC(=O)c1ccccc1Nc1ccc(SC(F)F)cc1)C(N)=O (centres undefined),0,0,0,0,0,25,0,0,0,0
Cc1nn(-c2ccccc2)c(Cl)c1/C=C1\SC(=S)N(CCCCCC(=O)O)C1=O,0,0,0,0,0,0,-,-,-,-
COc1ccc(-c2csc(Nc3cc(C)ccn3)n2)cc1OC,0,0,0,-,0,25,24%,0,0,0
CCCCn1c(N)c(N(C(=O)CSc2nnnn2-c2ccccc2C)C2CCCC2)c(=O)[nH]c1=O,0,0,0,-,-,-,-,-,-,-
COc1ccccc1C(=O)NC(=O)COC(=O)CNC(=O)c1ccccc1F,0,0,0,0,0,-,-,-,-,-
O=C1c2ccccc2C(=O)N1CCCCSc1nc2ccccc2o1,0,0,0,0,0,25,20%,0,0,0
NC(=O)COC(=O)c1ccccc1Nc1ccc(SC(F)F)cc1,0,0,0,0,0,0,-,-,-,-
N#Cc1c(NC(=O)CN2CCN(C(=O)c3ccco3)CC2)sc2c1CCCCC2,0,0,0,0,0,25,0,0,0,0
CN1CC(=O)N(CC(=O)Nc2ccc(OCc3ccccc3)cc2)C1=O,0,0,0,0,0,-,-,-,-,-
CCN(CC)S(=O)(=O)c1ccc(NC(=O)C(OC)c2ccccc2)cc1 (centres undefined),0,0,0,0,0,25,0,0,0,0
c1ccc(C(Cc2nc(-c3ccncc3)no2)c2ccccc2)cc1,0,0,0,0,0,100,24.0%,0,0,0
SMILES,MC4R antag cAMP,MC4R barr agon,ANO1 activ,Beta cell apopt,CSC inhib,TMEM16A inh,TMEM16A reconf,TMEM16A Ca cntr,YFP-HEK293 quench,ClC-1 inh
O=C(COc1ccc2ccccc2c1)Nc1ccncc1,0,0,0,0,0,25,0,0,0,0
CCOc1ccc(-n2nnnc2-c2nc3ccccc3s2)cc1,0,0,0,0,0,0,-,-,-,-
N#CC1(Cc2ccc(Cl)cc2)c2ccccc2C=CN1C(=O)c1ccccc1 (centres undefined),0,0,0,0,0,25,0,0,0,0
COc1ccc(S(=O)(=O)N2CCN=C2SCc2cccc(C)c2)cc1,0,0,0,0,0,25,0,0,0,0
CCCOc1ccc(CSc2nnc(CCC)n2N)cc1,0,0,0,-,0,0,-,-,-,-
Cc1ccc(NC(=O)c2ccc3nc(N4CCOCC4)sc3c2)c(Cl)c1,0,0,0,0,0,0,-,-,-,-
COc1ccc(C)cc1NC(=O)CCCN1C(=O)CN(C)C1=O,0,0,0,0,-,-,-,-,-,-
C[C@H](CO)N1C[C@H](C)[C@@H](CN(C)S(=O)(=O)c2ccccc2)Oc2ccc(NC(=O)C3CC3)cc2C1=O,0,0,-,0,0,-,-,-,-,-
CO/N=C/c1ccc(N2CCN(C(=O)c3cccc(C(F)(F)F)c3)CC2)c([N+](=O)[O-])c1,0,0,0,0,-,0,-,-,-,-
CC1CCN(S(=O)(=O)c2cccc(C(=O)O)c2)CC1,0,0,0,0,0,100,0,0,0,0
Cc1ccc(C(=O)N2c3ccccc3Sc3ccccc32)cc1,0,0,-,-,-,-,-,-,-,-
C=CCNCc1cccn1-c1sc2c(c1C#N)CCCC2,0,0,0,0,0,25,0,0,0,0
COc1ccccc1OCC(=O)NCC1CCCN(Cc2cnn(C)c2C)C1 (centres undefined),0,0,0,-,0,0,-,-,-,-
O=C(COc1ccccc1Cl)Nc1ccc(NC(=O)c2ccco2)cc1,0,0,0,0,0,0,-,-,-,-
CS(=O)(=O)c1ccc(NS(=O)(=O)c2ccc(Cl)c(C(=O)NCc3ccco3)c2)cc1,0,0,0,0,-,-,-,-,-,-
CC(C)(C)NC(=O)C(c1ccc(-c2ccccc2)cc1)N(C[C@H]1CC[C@@H]([C@@H]2CC[C@H](CO)O2)O1)C(=O)c1ccc(C(C)(C)C)cc1 (some centres undefined),0,0,-,-,-,-,-,-,-,-
CN(C)c1ccc(N=Nc2ccccc2C(=O)OCC(=O)NCC2CCCCC2)cc1,0,0,0,0,0,100,0,0,0,0
CCOC(=O)c1c(NC(=O)COC(=O)C2CC2C)sc(C)c1C (centres undefined),0,0,0,0,0,25,0,0,0,0
CC(C)(O)[C@@H]1CC[C@@](C)(C2CC[C@]3(C)C2[C@H](O)CC2[C@@]4(C)CC[C@H](O)C(C)(C)C4[C@@H](O[C@H]4O[C@@H](CO)[C@H](O)[C@@H](O)[C@@H]4O[C@@H]4O[C@H](CO)[C@@H](O)[C@H](O)[C@H]4O)C[C@]23C)O1 (stereo in doubt),0,0,0,0,0,-,-,-,-,-
